# Tests used:
# [1] = assay type: in vivo, Sprague Dawley rats
# Outline: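 Male SD rats (250 ± 20 g), acclimated one week, n = 6 per group, oral single dose. Plasma separated at 4 °C, stored −80 °C, acetonitrile-precipitated with chrysophanol internal standard and diluted with water. Emodin quantified by HPLC-MS/MS, C18 column at 40 °C, triple quadrupole.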
# [2] = Equilibrium solubility, shake-flask method; assay type: physicochemical; conditions: pH 1.2, pH 4.5, pH 6.8, 37 °C
# Outline: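 Shake-flask method: excess solid stirred in 5 mL of water or pH 1.2, 4.5 or 6.8 buffer at 37 °C for 72 h. Samples were centrifuged, and the supernatant was assayed directly by HPLC using a modified Chinese Pharmacopoeia method.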
# [3] = In vitro powder dissolution in pH 6.8 and pH 7.0 media; assay type: physicochemical
# Outline: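 60 mg emodin, or an equivalent amount of cocrystal, added to 900 mL of pH 6.8 or pH 7.0 medium at 37 °C with propeller at 100 rpm. Autosampled 1 mL at 10–720 min (nine points), centrifuged 13,400 rpm for 10 min, supernatant by HPLC. Run in triplicate.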
# [4] = ref NIST (National Institute of Standards and Technology, n.d); cited from earlier work
# [5] = male, Sprague Dawley, rat, plasma, po, 100 mg/kg
smiles,measurement,setting,value
"Cc1cc(O)c2c(c1)C(=O)c1cc(O)cc(O)c1C2=O [EMO, Emodin]",AUC(0-inf),[1]; [5],33.5 µg·h/mL
same,AUC(0-t),[1]; [5],2.37 ± 0.947 µg·h/mL
same,Cmax,[1]; [5],0.274 ± 0.16 µg/mL
same,MRT inf,[1]; [5],5.9 ± 5.41 h
same,MRT last,[1]; [5],10.3 ± 1.94 h
same,Tmax,[1]; [5],11 ± 1.67 h
same,half-life,[1]; [5],4.13 ± 1.97 h
same,CLz,"[1]; rats, oral, EMO 100 mg/kg or equimolar cocrystal, plasma EMO, n = 6",4 ± 3 mL/h/kg
same,Solubility in purified water and three other media,[2],negligible solubility
same,Apparent dissolution (detectability),[3],undetectability
"Cc1nc(C)c(C)nc1C [TMP, Tetramethylpyrazine]",Sublimation enthalpy,[4],94.6 kJ/mol
